# Calls of active or inactive are those of the source. The calls are words filed in the database; no cut-off is given here.
# How the values were obtained:
# Klebsiella pneumoniae [1] = assay: Antibacterial activity against Klebsiella pneumoniae B9 assessed as inhibition of bacterial growth incubated for 16 hrs by broth microdilution method; type: functional
# Procedure, shortened: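 Broth microdilution in CAMHB. Six-hour culture diluted to 5×10^5 CFU/mL, compound added from DMSO stock, two-fold serial dilution. MIC is the lowest concentration giving 90% growth inhibition versus untreated wells. Run in duplicate, repeated at least twice.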
# Klebsiella pneumoniae [2] = assay: Potentiation of colistin-induced antibacterial activity against colistin resistant Klebsiella pneumoniae B9 assessed as colistin MIC at 5 uM incubated for 16 hrs by broth microdilution method; type: functional
# Procedure, shortened: (§1)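 Bacteria grown 6 h in CAMHB, diluted to 5×10^5 CFU/mL. Fixed adjuvant concentration added from DMSO stock; an undosed aliquot gives the colistin MIC alone. Colistin serially two-fold diluted in the compound-dosed suspension. MIC taken at 90% growth inhibition versus untreated wells. Fold change is colistin MIC alone over MIC with adjuvant. Duplicate, repeated at least twice.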
# Klebsiella pneumoniae [3] = assay: Potentiation of colistin-induced antibacterial activity against colistin-resistant Klebsiella pneumoniae B9 assessed as fold change in colistin MIC at 5 uM incubated for 16 hrs by broth microdilution method; type: functional; procedure, shortened: as §1
# Klebsiella pneumoniae [4] = assay: Potentiation of colistin-induced antibacterial activity against colistin-resistant Klebsiella pneumoniae B9 assessed as colistin MIC at 3 uM incubated for 16 hrs by broth microdilution method; type: functional; procedure, shortened: as §1
# Klebsiella pneumoniae [5] = assay: Potentiation of colistin-induced antibacterial activity against colistin-resistant Klebsiella pneumoniae B9 assessed as fold change in colistin MIC at 3 uM incubated for 16 hrs by broth microdilution method; type: functional; procedure, shortened: as §1
# Klebsiella pneumoniae [6] = assay: Potentiation of colistin-induced antibacterial activity against colistin-resistant Klebsiella pneumoniae B9 assessed as colistin MIC at 1 uM incubated for 16 hrs by broth microdilution method; type: functional; procedure, shortened: as §1
# Klebsiella pneumoniae [7] = assay: Potentiation of colistin-induced antibacterial activity against colistin-resistant Klebsiella pneumoniae B9 assessed as fold change in colistin MIC at 1 uM incubated for 16 hrs by broth microdilution method; type: functional; procedure, shortened: as §1
# Klebsiella pneumoniae [8] = assay: Potentiation of colistin-induced antibacterial activity against colistin resistant Klebsiella pneumoniae C3 assessed as colistin MIC at 5 uM incubated for 16 hrs by broth microdilution method; type: functional; procedure, shortened: as §1
# Klebsiella pneumoniae [9] = assay: Potentiation of colistin-induced antibacterial activity against colistin resistant Klebsiella pneumoniae F9 assessed as colistin MIC at 5 uM incubated for 16 hrs by broth microdilution method; type: functional; procedure, shortened: as §1
# Klebsiella pneumoniae [10] = assay: Potentiation of colistin-induced antibacterial activity against colistin resistant Klebsiella pneumoniae I2 assessed as colistin MIC at 5 uM incubated for 16 hrs by broth microdilution method; type: functional; procedure, shortened: as §1
# Klebsiella pneumoniae [11] = assay: Potentiation of colistin-induced antibacterial activity against colistin resistant Klebsiella pneumoniae F2210291 harbouring mcr-1 gene assessed as colistin MIC at 5 uM incubated for 16 hrs by broth microdilution method; type: functional; procedure, shortened: as §1
# Acinetobacter baumannii [12] = assay: Antimicrobial activity against colistin resistant Acinetobacter baumannii 3941 assessed as inhibition of microbial growth incubated for 16 hrs by broth microdilution method; type: functional, organism-based
# Procedure, shortened: (§2)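 Bacteria grown 6 h in cation-adjusted Mueller Hinton broth (CAMHB), subcultured to 5×10^5 CFU/mL. Compound added from DMSO stock and serially two-fold diluted in the culture. Incubated stationary at 37 °C for 16 h. MIC taken as the lowest concentration giving 90% growth inhibition versus untreated wells. Duplicate, repeated at least twice.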
# Escherichia coli [13] = assay: Antimicrobial activity against colistin resistant Escherichia coli 25922 harbouring mcr-1 gene assessed as inhibition of microbial growth incubated for 16 hrs by broth microdilution method; type: functional, organism-based; procedure, shortened: as §2
# Pseudomonas aeruginosa [14] = assay: Antimicrobial activity against colistin resistant Pseudomonas aeruginosa TRPA 162 assessed as inhibition of microbial growth incubated for 16 hrs by broth microdilution method; type: functional, organism-based; procedure, shortened: as §2
# Acinetobacter baumannii [15] = assay: Potentiation of colistin-induced antimicrobial activity against colistin resistant Acinetobacter baumannii 3941 assessed as assessed as colistin MIC at 5 uM incubated for 16 hrs by broth microdilution method; type: functional; procedure, shortened: as §1
# Pseudomonas aeruginosa [16] = assay: Potentiation of colistin-induced antimicrobial activity against colistin-resistant Pseudomonas aeruginosa TRPA 162 assessed as colistin MIC at 5 uM incubated for 16 hrs by broth microdilution method; type: functional; procedure, shortened: as §1
# Escherichia coli [17] = assay: Potentiation of colistin-induced antimicrobial activity against colistin resistant Escherichia coli 25922 harbouring mcr-1 gene assessed as colistin MIC at 5 uM incubated for 16 hrs by broth microdilution method; type: functional; procedure, shortened: as §1
# Klebsiella pneumoniae [18] = assay: Antibacterial activity against Klebsiella pneumoniae B9 assessed as inhibition of bacterial growth at 5 uM measured upto 24 hrs by time-kill assay; type: functional, organism-based
# Procedure, shortened: (§3)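 Overnight CAMHB culture subcultured to 5×10^5 CFU/mL in fresh CAMHB, split into 4 mL aliquots. Dosed with carrier only, adjuvant, colistin, or adjuvant plus colistin. Shaken at 37 °C. At 2, 4, 6, 8 and 24 h, 100 µL sampled, ten-fold serially diluted in CAMHB up to 7 times, plated on LB Lennox agar, incubated overnight at 37 °C, colonies counted.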
# Klebsiella pneumoniae [19] = assay: Synergistic antibacterial activity against Klebsiella pneumoniae B9 assessed as reduction in colony forming unit measured per ml at 5 uM measured after 8 hrs in the presence of 0.5 ug/ml of colistin by time-kill assay; type: functional; procedure, shortened: as §3
# Klebsiella pneumoniae [20] = assay: Synergistic antibacterial activity against Klebsiella pneumoniae B9 assessed as reduction in colony forming unit measured per ml at 5 uM measured after 2 hrs in the presence of 2 ug/ml of colistin by time-kill assay; type: functional; procedure, shortened: as §3
# Klebsiella pneumoniae [21] = assay: Synergistic antibacterial activity against Klebsiella pneumoniae B9 assessed as reduction in colony forming unit measured per ml at 5 uM measured after 24 hrs in the presence of 2 ug/ml of colistin by time-kill assay; type: functional; procedure, shortened: as §3
# Klebsiella pneumoniae [22] = assay: Synergistic antibacterial activity against Klebsiella pneumoniae B9 assessed as reduction in colony forming unit at 5 uM measured at 6 to 24 hrs in the presence of 4 ug/ml of colistin by time-kill assay; type: functional, organism-based; conditions: time 6-24 hrs; procedure, shortened: as §3
# [23] = Hemolytic activity in sheep RBC assessed as hemolysis upto 400 uM incubated for 1 hrs by UV-Vis spectrophotometric analysis; type: toxicity, cell-based, Ovis aries; conditions: erythrocyte
# Procedure, shortened: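 Defibrinated sheep blood cells washed three times in PBS by centrifugation (10 min, 10,000 rpm), resuspended in 10 mL PBS, compound added. PBS served as 0% lysis and 1% Triton X-100 as 100% lysis. Shaken at 200 rpm, 37 °C, 1 h, then centrifuged. Supernatant diluted 40-fold in water, absorbance read at 540 nm.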
# Klebsiella pneumoniae [24] = assay: Induction of drug resistance in colistin-resistant Klebsiella pneumoniae B9 assessed as lipid A modification of LPS at 5 uM incubated for 8 hrs by MALDI-TOF analysis; type: functional, organism-based
# Procedure, shortened: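 K. pneumoniae B9 grown 18 h at 37 °C in CAMHB, subcultured to 1×10^6 CFU in 120 mL CAMHB. Left untreated or dosed at 5 μM for 8 h, in duplicate. Cells pelleted, washed with endotoxin-free water, and extracted on-plate with 70% citric acid at 110 °C for 30 min. Norharmane matrix applied, then MALDI-TOF in negative ion mode.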
compound,measurement,setting,value
O=C1Nc2cc(Br)ccc2/C1=C1/Nc2cc(Cl)ccc2/C1=N\O,MIC,Klebsiella pneumoniae [1],> 200 µM
same,MIC,Klebsiella pneumoniae [2],0.5 µg/mL
same,fold change (FC),Klebsiella pneumoniae [3],1024
same,MIC,Klebsiella pneumoniae [4],1 µg/mL
same,fold change (FC),Klebsiella pneumoniae [5],256
same,MIC,Klebsiella pneumoniae [6],16 µg/mL
same,fold change (FC),Klebsiella pneumoniae [7],32
same,MIC,Klebsiella pneumoniae [8],1 µg/mL
same,MIC,Klebsiella pneumoniae [9],2 µg/mL
same,MIC,Klebsiella pneumoniae [10],2 µg/mL
same,MIC,Klebsiella pneumoniae [11],1 µg/mL
same,Activity,Acinetobacter baumannii [12],inactive
same,Activity,Escherichia coli [13],inactive
same,Activity,Pseudomonas aeruginosa [14],inactive
same,MIC,Acinetobacter baumannii [15],> 16 µg/mL
same,MIC,Pseudomonas aeruginosa [16],> 16 µg/mL
same,MIC,Escherichia coli [17],2 µg/mL
same,Activity,Klebsiella pneumoniae [18],inactive
same,log(activity),Klebsiella pneumoniae [19],1
same,log(activity),Klebsiella pneumoniae [20],2
same,log(activity),Klebsiella pneumoniae [21],1
same,Activity,Klebsiella pneumoniae [22],Active
same,Activity,[23],Non-Toxic
same,Activity,Klebsiella pneumoniae [24],inactive

# Source: ChEMBL document CHEMBL5230178, “6-Bromoindirubin-3'-oxime derivatives are highly active colistin adjuvants against Klebsiella pneumoniae” (RSC Med Chem, 2023)
